From article PMC10829792 (Cell Reports Medicine, 2024)

What was measured:
γH2AX in HeLa cells = assay: γH2AX foci assay, immunofluorescence; assay type: cell-based, human; settings: 24 h, γPNA2-NLS 8 μM, bleomycin 50 and 150 μM
Outline: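 HeLa cells were seeded at 100,000/well and exposed for 24 h to test compound (8 μM) or bleomycin (50 and 150 μM). Nuclei were stained with NucBlue (25 min, 37°C). Cells were fixed in 4% PFA (10 min, RT), permeabilised with 0.1% Triton X in PBS, and stained with PE-conjugated anti-γH2AX (2 h, 37°C). Read-out was fluorescence microscopy.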

U2932 xenograft mice = assay: Tumor growth and survival study in U2932 xenograft mice; assay type: in vivo, mouse; settings: romidepsin 1 mg/kg i.p. on days 0 and 6, n = 8
Outline: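 Mice bearing U2932 tumours of 100–150 mm³ were randomised. Romidepsin 1 mg/kg i.p. on days 0 and 6, and test compound 5 mg/kg on days 1, 4, 7 and 10, alone or combined. Vehicle group included.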

Raji cells = assay: Cell viability, trypan blue assay; assay type: cell-based, human; settings: romidepsin with or without γPNA2-NLS, mean, n = 3
DLBCL PDX tumors = assay: Histology and immunohistochemistry; assay type: in vivo, mouse; settings: romidepsin study, n = 2 mice per group, n > 4 images
Outline: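 DLBCL PDX mice grouped at tumour volume 100–150 mm³. Romidepsin 1 mg/kg i.p. on days 0 and 6; test compound 5 mg/kg on days 1, 4, 7 and 10. Mice euthanized at 1800–2000 mm³.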

[1] = test system: DLBCL patient-derived xenograft (PDX) mice; assay: Tumor growth in DLBCL PDX mice; assay type: in vivo, mouse; settings: γPNA2-NLS 5 mg/kg, romidepsin 1 mg/kg i.p., n = 5 per group
Outline: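 DLBCL PDX fragments were serially implanted, reharvested at ~1500 mm³, and grouped at 100–150 mm³. Dosing followed the U2932 xenograft regimen: romidepsin 1 mg/kg i.p. days 0 and 6; test compound 5 mg/kg days 1, 4, 7 and 10. Body weight and tumour volume were recorded daily. Endpoint was tumour volume 1800–2000 mm³.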

U2932 cells = assay: Cell viability, trypan blue assay; assay type: cell-based, human; settings: U2932 cells treated with only romidepsin (10 nM) or γPNA2-NLS (8 μM)

bleomycin
γH2AX immunofluorescence staining (γH2AX in HeLa cells): increased γH2AX-positive nuclei

C/C=C1\NC(=O)[C@H]2CSSCC/C=C/[C@H](CC(=O)N[C@H](C(C)C)C(=O)N2)OC(=O)[C@H](C(C)C)NC1=O [romidepsin]
reduction of tumor growth (U2932 xenograft mice): 2 fold
reduction in viability, day 4 (Raji cells): 58%
caspase-3 activation, fold increase (DLBCL PDX tumors): ~5 fold
lower tumor volumes / decrease on day 35 [1]: 1.3 fold
viability, day 4, single treatments (U2932 cells): 50 % viability
